Values belong to the compound of their own block, whether it stands above or below them. Active and inactive are the calls of the source. No cut-off for these calls is given here.
How the values were obtained:
[1] = biological target: POU domain, class 5, transcription factor 1 (Homo sapiens) (UniProt Q01860); test: Activation of Oct3/4 (unknown origin) expressed in HEK293 cells after 72 hrs by luciferase reporter gene assay relative to control; format: cell-based
Procedure, shortened: (§1)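 HEK293 cells stably carrying luciferase under a human Oct3/4 promoter (HEK-Oct3/4), or NCCIT cells lentivirally transduced with an Oct3/4 transcriptional response element reporter (NCCIT-Oct3/4, kept under 400 ng/mL puromycin). Cells seeded at 100,000/well for 24 h, then treated with compound. Lysed for 10 min at 37°C, luciferin/ATP mix added, read after 3 min. Signal given as percent of control cells; at least five independent experiments.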

[2] = biological target: POU domain, class 5, transcription factor 1 (Homo sapiens) (UniProt Q01860); test: Activation of Oct3/4 (unknown origin) expressed in human HeLa cells after 72 hrs by luciferase reporter gene assay relative to control; format: cell-based
[3] = biological target: POU domain, class 5, transcription factor 1 (Homo sapiens) (UniProt Q01860); test: Activation of Oct3/4 (unknown origin) expressed in HEK293 cells at 20 uM after 72 hrs by luciferase reporter gene assay relative to control; format: cell-based; procedure, shortened: as §1
[4] = biological target: POU domain, class 5, transcription factor 1 (Homo sapiens) (UniProt Q01860); test: Activation of Oct3/4 in human fibroblasts assessed as increase of Nanog gene expression after 48 hrs by RT-PCR analysis relative to control
Procedure, shortened: (§2)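 qRT-PCR of pluripotency-related genes in compound-treated HEK293 cells or primary human skin fibroblasts, against an endogenous control gene. Values normalized to DMSO-treated cells as mean ± SD of quadruplicates, representative of two independent experiments.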

[5] = biological target: POU domain, class 5, transcription factor 1 (Homo sapiens) (UniProt Q01860); test: Activation of Oct3/4 (unknown origin) expressed in HEK293 cells assessed as accumulation of Nanog after 72 hrs by immunoblotting; format: cell-based
Procedure, shortened: (§3)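 Immunoblot. Compound-treated cells lysed in urea lysis buffer (6 M urea, 0.5% Triton X-100, protease/phosphatase inhibitors). 40 µg total protein run on 10% SDS-PAGE. Probed with Oct3/4, Nanog or Lin28 antibodies, with vinculin or β-actin as loading control. Primary antibody 1:1000 overnight at 4°C, secondary 1:10,000 for 1 h at RT; ECL detection.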

[6] = biological target: POU domain, class 5, transcription factor 1 (Homo sapiens) (UniProt Q01860); test: Activation of Oct3/4 (unknown origin) expressed in human NCCIT cells assessed as accumulation of Nanog after 72 hrs by immunoblotting; format: cell-based; procedure, shortened: as §3
Fibroblast [7] = test: Increase of Oct3/4 gene expression in human fibroblasts after 48 hrs by RT-PCR analysis relative to control; format: functional; procedure, shortened: as §2
[8] = biological target: POU domain, class 5, transcription factor 1 (Homo sapiens) (UniProt Q01860); test: Activation of Oct3/4 (unknown origin) expressed in HEK293 cells assessed as increase of Sox2 gene expression after 72 hrs by RT-PCR analysis; format: cell-based; procedure, shortened: as §2
[9] = biological target: POU domain, class 5, transcription factor 1 (Homo sapiens) (UniProt Q01860); test: Activation of Oct3/4 in human fibroblasts assessed as co-expression of Nanog and Klf4 after 5 days by immunocytochemistry analysis
Procedure, shortened: (§4)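 Primary human fibroblasts seeded at 10,000 cells/well on Geltrex. After 24 h, treated for 5 days in DMEM/F12 with 20% knockout serum replacement, 10 ng/mL bFGF and 1 mM β-mercaptoethanol. Fixed in 4% PFA, blocked with 5% goat serum/0.3% Triton. Stained overnight at 4°C for Oct3/4 (1:400), Nanog (1:1000), Sox2 (1:100) or Klf4 (1:100), then Alexa 594/488 secondary for 1 h.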

[10] = biological target: POU domain, class 5, transcription factor 1 (Homo sapiens) (UniProt Q01860); test: Activation of Oct3/4 in human fibroblasts assessed as increase of Lin28 protein expression after 72 hrs by immunoblotting relative to control; procedure, shortened: as §3
[11] = biological target: POU domain, class 5, transcription factor 1 (Homo sapiens) (UniProt Q01860); test: Activation of Oct3/4 (unknown origin) expressed in HEK293 cells at 40 uM after 72 hrs by luciferase reporter gene assay relative to control; format: cell-based; procedure, shortened: as §1
HEK293 [12] = test: Increase of Oct3/4 gene expression in human HEK293 cells after 72 hrs by RT-PCR analysis; format: functional, cell-based; procedure, shortened: as §2
HEK293 [13] = test: Increase of Oct3/4 expression in human HEK293 cells after 72 hrs by immunoblotting; format: functional, cell-based; procedure, shortened: as §3
[14] = biological target: POU domain, class 5, transcription factor 1 (Homo sapiens) (UniProt Q01860); test: Activation of Oct3/4 (unknown origin) expressed in HEK293 cells assessed as […] of Rex1 gene expression after 72 hrs by RT-PCR analysis; format: cell-based; procedure, shortened: as §2
[15] = biological target: POU domain, class 5, transcription factor 1 (Homo sapiens) (UniProt Q01860); test: Activation of Oct3/4 (unknown origin) expressed in HEK293 cells assessed as increase of Lin28 gene expression after 72 hrs by RT-PCR analysis; format: cell-based; procedure, shortened: as §2
[16] = biological target: POU domain, class 5, transcription factor 1 (Homo sapiens) (UniProt Q01860); test: Activation of Oct3/4 (unknown origin) expressed in human NCCIT cells at 5 uM after 72 hrs by luciferase reporter gene assay relative to control; format: cell-based
[17] = biological target: POU domain, class 5, transcription factor 1 (Homo sapiens) (UniProt Q01860); test: Activation of Oct3/4 (unknown origin) transcriptional activity expressed in human NCCIT cells after 72 hrs by luciferase reporter gene assay relative to control; format: cell-based; procedure, shortened: as §1
[18] = biological target: POU domain, class 5, transcription factor 1 (Homo sapiens) (UniProt Q01860); test: Activation of Oct3/4 (unknown origin) expressed in human HeLa cells assessed as accumulation of Nanog after 72 hrs by immunoblotting; format: cell-based; procedure, shortened: as §3
[19] = biological target: POU domain, class 5, transcription factor 1 (Homo sapiens) (UniProt Q01860); test: Activation of Oct3/4 (unknown origin) expressed in HEK293 cells assessed as increase of Nanog gene expression after 72 hrs by RT-PCR analysis; format: cell-based; procedure, shortened: as §2
[20] = biological target: POU domain, class 5, transcription factor 1 (Homo sapiens) (UniProt Q01860); test: Activation of Oct3/4 in human fibroblasts assessed as increase of Lin28 gene expression after 48 hrs by RT-PCR analysis relative to control; procedure, shortened: as §2
[21] = biological target: POU domain, class 5, transcription factor 1 (Homo sapiens) (UniProt Q01860); test: Activation of Oct3/4 in human fibroblasts assessed as repression of N-cadherin gene expression after 48 hrs by RT-PCR analysis relative to control; procedure, shortened: as §2
[22] = biological target: POU domain, class 5, transcription factor 1 (Homo sapiens) (UniProt Q01860); test: Activation of Oct3/4 in human fibroblasts assessed as increase of Rex1 gene expression after 48 hrs by RT-PCR analysis relative to control; procedure, shortened: as §2
[23] = biological target: POU domain, class 5, transcription factor 1 (Homo sapiens) (UniProt Q01860); test: Activation of Oct3/4 (unknown origin) expressed in human NCCIT cells at 20 uM after 2 hrs by luciferase reporter gene assay relative to control; format: cell-based
[24] = biological target: POU domain, class 5, transcription factor 1 (Homo sapiens) (UniProt Q01860); test: Activation of Oct3/4 (unknown origin) transcriptional activity expressed in human NCCIT cells at 20 uM by luciferase reporter gene assay relative to control; format: cell-based; conditions: TDE = time-dependent effect; procedure, shortened: as §1
Fibroblast [25] = test: Induction of endogenous cellular parameters in human fibroblasts assessed as increase in ALP-FITC signal using propidium iodide staining after 5 days; format: functional, cell-based
[26] = biological target: POU domain, class 5, transcription factor 1 (Homo sapiens) (UniProt Q01860); test: Activation of Oct3/4 (unknown origin) expressed in human HEK293 cells after 48 hrs by luciferase reporter gene assay relative to control; format: cell-based; procedure, shortened: as §1
[27] = biological target: POU domain, class 5, transcription factor 1 (Homo sapiens) (UniProt Q01860); test: Activation of Oct3/4 in human fibroblasts assessed as increase of Nanog protein expression after 72 hrs by immunoblotting relative to control; procedure, shortened: as §3
[28] = biological target: POU domain, class 5, transcription factor 1 (Homo sapiens) (UniProt Q01860); test: Activation of Oct3/4 in human fibroblasts assessed as co-expression of Oct3/4 and Sox2 after 5 days by immunocytochemistry analysis; procedure, shortened: as §4

Sequence of POU domain, class 5, transcription factor 1 (Homo sapiens) (Q01860 whole entry, the tested form may be a part): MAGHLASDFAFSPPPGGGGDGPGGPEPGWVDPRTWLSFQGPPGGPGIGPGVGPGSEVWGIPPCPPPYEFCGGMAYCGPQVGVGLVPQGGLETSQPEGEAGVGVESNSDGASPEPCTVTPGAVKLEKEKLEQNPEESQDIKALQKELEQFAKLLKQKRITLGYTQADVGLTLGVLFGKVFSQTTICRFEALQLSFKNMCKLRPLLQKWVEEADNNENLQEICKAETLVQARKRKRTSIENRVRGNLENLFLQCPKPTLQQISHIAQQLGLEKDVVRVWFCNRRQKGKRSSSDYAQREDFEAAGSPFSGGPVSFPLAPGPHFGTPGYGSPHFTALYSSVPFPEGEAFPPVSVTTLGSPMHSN

Activity [1]: Active
Compound: CCOC(=O)c1csc(Nc2ccc(Cl)cc2Cl)n1

Activity [1]: inactive
Compound: O=C(O)c1csc(Nc2ccc(Cl)cc2Cl)n1

Activity [2]: Dose-dependent effect
fold change (FC) [3]: 2
fold change (FC) [4]: 2
Activity [5]: Active
Activity [6]: Active
Activity [8]: Active
Activity [9]: Active
Activity [1]: Active
Activity [10]: Active
fold change (FC) [11]: 3.5
Activity [14]: Active
Activity [15]: inactive
Activity [16]: Active
Activity [17]: Dose-dependent effect
fold change (FC) [17]: 4
Activity [18]: Dose-dependent effect
Activity [19]: Active
fold change (FC) [20]: 20
Activity [21]: Active
fold change (FC) [22]: 30
Activity [23]: Active
Activity [24]: tde
Activity [26]: inactive
Activity [27]: Active
Activity [28]: Active
Compound: CCOC(=O)c1csc(Nc2ccc(Cl)cc2)n1
fold change (FC) (Fibroblast [7]): 15
Activity (HEK293 [12]): Active
Activity (HEK293 [13]): Dose-dependent effect
Activity (Fibroblast [25]): Active

Activity [1]: Active
Compound: CCOC(=O)c1csc(Nc2ccccc2)n1

Activity [1]: Active
Compound: CCOC(=O)c1csc(Nc2cccc(F)c2)n1

Activity [1]: inactive
Compound: O=C(O)c1csc(Nc2cc(Cl)ccc2Cl)n1

Activity [1]: Active
Compound: CCOC(=O)c1csc(Nc2cccc(Cl)c2)n1

Activity [1]: Active
Compound: CCOC(=O)c1csc(Nc2ccc(Cl)c(Cl)c2)n1

More lines, now with the values behind:

Compound: C=CCNc1nc(C(=O)OCC)cs1
Activity [1]: inactive

Compound: O=C(O)c1csc(Nc2cccc(Cl)c2)n1
Activity [1]: inactive

Compound: O=C(O)c1csc(Nc2ccc(Cl)cc2)n1
Activity [1]: inactive

Compound: CN(C)CCCNC(=O)c1csc(Nc2ccc(Cl)cc2)n1
Activity [1]: inactive

Compound: CCCCNc1nc(C(=O)OCC)cs1
Activity [1]: inactive

Compound: CCOC(=O)c1csc(NCc2ccccc2)n1
Activity [1]: inactive

Compound: CCOC(=O)c1csc(N)n1
Activity [1]: inactive

Compound: CCOC(=O)c1csc(Nc2ccc(Nc3nc(C(=O)OCC)cs3)cc2)n1
Activity [1]: inactive

Compound: CCOC(=O)c1csc(NC(C)=O)n1
Activity [1]: inactive
